Legend:
claudin-1 [1] = molecular target: T1, claudin-1 (Mus musculus, UniProt O88551); type: in vivo, CPC;Apc mice; settings: wide-field NIR fluorescence after intravenous administration
T1 sequence (O88551 1-211): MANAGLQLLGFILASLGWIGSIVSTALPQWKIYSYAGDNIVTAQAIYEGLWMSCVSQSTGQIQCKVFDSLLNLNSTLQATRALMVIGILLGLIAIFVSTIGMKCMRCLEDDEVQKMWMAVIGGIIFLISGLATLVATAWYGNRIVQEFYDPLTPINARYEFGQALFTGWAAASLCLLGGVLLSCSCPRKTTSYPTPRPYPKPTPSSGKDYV
Summary of the method: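 Mice aged 2–4 months ate chlorophyll-free chow for 1 week, were fasted 4–6 h and had the colon rinsed with water. They were under isoflurane 2–4% in oxygen (0.5 L/min). A rigid endoscope in the distal colon gave 671 nm excitation; 200 μM peptide in 200 μL PBS was given i.v. Images were taken 0–24 h and normalised to coregistered reflectance. T/B ratios used mean intensity of three 20×20 μm2 regions each for adenoma and adjacent normal mucosa. Control peptide was imaged in the same mouse 7 days later. n = 6 mice per group; data log-transformed; paired t tests.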

claudin-1 [2] = molecular target: T1, claudin-1; test: Side-view confocal endomicroscopy of colon in vivo; set-up: species or system CPC;Apc mice; settings: for Binding/staining pattern in normal colon on confocal images: in vivo, ~1 hour after i.v. 200 μM in 200 μL PBS
[3] = Serum stability by HPLC, incubation in mouse serum ex vivo; type: in vitro ADME; settings: 30 uM peptide in mouse serum at 37 °C, supernatant analysed by HPLC
Summary of the method: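 Peptide at 30 uM was incubated in mouse serum at 37 °C for up to 24 h. Samples were taken at 0, 1, 2 and 24 h and centrifuged at 14,000 rpm. Supernatant aliquots were analysed by HPLC at each time point.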

[4] = Biodistribution in major organs; set-up: species or system CPC;Apc mice; settings: organs ex vivo ~1 hour after i.v. injection, IVIS, n = 6
Summary of the method: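 CPC;Apc mice received 200 μL PBS containing 200 μM labelled peptide, control peptide or free Cy5.5 i.v. They were sacrificed ~1 h later. Organs were rinsed in cold PBS, dried and imaged unperfused (ex 640 nm, em 720 nm). Intensity was averaged from three regions per organ. Values were log-transformed and fitted to an ANOVA with 24 means (3 groups, 8 tissues) plus mouse effects.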

claudin-1 [5] = molecular target: T1, claudin-1; test: Ex vivo peptide staining; type: binding; settings: for Mean fluorescence intensity, adenoma vs normal: ex vivo staining, 0.5 μM peptide, paired t tests, n = 6 per group
Summary of the method: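 Distal colon was opened, rinsed in cold PBS, fixed ~48 h in 10% neutral-buffered formalin, moved to 70% ethanol and processed for histology. Adjacent sections were deparaffinized and antigen-retrieved. Blocking was 2% BSA ~1 h, then 0.5 μM peptide for 10 min. For colocalization, peptide came first, then anti-claudin-1 antibody detected with AF488 goat anti-rabbit IgG. Imaged by inverted confocal microscopy.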

[6] = ex vivo, peptide then anti-claudin-1 antibody-AF488, merged image

Row | Substance | Fluorescence signal from nonpolypoid adenoma (claudin-1 [1]) | Mean fluorescence intensity, adenoma vs adjacent normal colon (claudin-1 [2]; confocal, ~1 hour after injection, paired t test, n = 11 mice) | Binding/staining pattern in normal colon on confocal images (claudin-1 [2]) | Peptide stability in mouse serum by HPLC at 24 hours [3] | Mean fluorescence intensity, adenoma vs adjacent normal colon [4] | Mean fluorescence intensity, adenoma vs normal (claudin-1 [5]) | Correlation ρ of co-staining with anti-claudin-1 antibody, adenoma (claudin-1 [5]; [6]) | Correlation ρ of co-staining with anti-claudin-1 antibody, normal colon (claudin-1 [5]; [6]) | Fluorescence signal from polypoid adenoma (claudin-1 [1]) | Staining of adenoma and normal colon sections (claudin-1 [5]; 0.5 μM peptide for 10 minutes on formalin-fixed sections, confocal microscope)
1 | RTSPSSR [RTS*-Cy5.5] | increased intensity | significantly greater for adenoma than for adjacent normal colon | binding at tight junctions in between cells | signs of peptide breakdown | significantly greater | significantly greater for adenoma vs normal | 0.66 | 0.60 |  | 
2 | SPTSSRR [SPT*-Cy5.5, reference compound] | minimal signal |  | vague appearance of crypt structures |  |  | No difference |  |  | minimal signal | Minimal signal

Source: paper PMC7056050 (Clinical and Translational Gastroenterology, 2020)
